Only a selection was taken, and hits are over-represented in it overall.
ABCG2 inh = blocks JC-1 efflux by human ABCG2 transporter; inhibition, % at 6.6 µM; IgMXP3 cells, flow cytometry; AID 1325; Q9UNQ0; hit rate 0.1% among 190,000;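 active = inhibition above 80%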;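 note: 0% = DMSO and 100% = nicardipine control wells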
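test system = two drug-resistant human cell lines, ABCG2 and ABCB1 | amount = 3 million cells/mL final, two lines in 1:1 ratio | reagent = JC-1 transporter substrate | doses = one concentration, 6.6 µM final | incubation = 10 min at 25 °C | signal = flow cytometric JC-1 green MFI at 530 nm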
ABCB6 inh 2 = inhibitors of human ABC transporter ABCB6; K562-ABCB6 porphyrin accumulation, flow cytometry, 1 h; hits give low values; fluorescence ratio to DMSO, % at 10 µM; hit rate 0.19% among 360,000;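 active = fluorescence ratio to DMSO below 75%, the collection mean minus 3 SD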;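 note: signal is porphyrin accumulated inside mitochondria; 100% equals median channel fluorescence of DMSO control wells; lower ratio means ABCB6 inhibition with less porphyrin fluorescence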
FLuc inh counter = Photinus pyralis luciferase inhibition counter-screen; P08659; ATPLite firefly luciferase biochemical luminescence, 10 min; inhibition, % at 10 µM; hit rate 1.5% among 200,000;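 active = inhibition above about 50% when tested at 10 µM, limit read from the data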
Target sequence (P08659 whole entry, looked up): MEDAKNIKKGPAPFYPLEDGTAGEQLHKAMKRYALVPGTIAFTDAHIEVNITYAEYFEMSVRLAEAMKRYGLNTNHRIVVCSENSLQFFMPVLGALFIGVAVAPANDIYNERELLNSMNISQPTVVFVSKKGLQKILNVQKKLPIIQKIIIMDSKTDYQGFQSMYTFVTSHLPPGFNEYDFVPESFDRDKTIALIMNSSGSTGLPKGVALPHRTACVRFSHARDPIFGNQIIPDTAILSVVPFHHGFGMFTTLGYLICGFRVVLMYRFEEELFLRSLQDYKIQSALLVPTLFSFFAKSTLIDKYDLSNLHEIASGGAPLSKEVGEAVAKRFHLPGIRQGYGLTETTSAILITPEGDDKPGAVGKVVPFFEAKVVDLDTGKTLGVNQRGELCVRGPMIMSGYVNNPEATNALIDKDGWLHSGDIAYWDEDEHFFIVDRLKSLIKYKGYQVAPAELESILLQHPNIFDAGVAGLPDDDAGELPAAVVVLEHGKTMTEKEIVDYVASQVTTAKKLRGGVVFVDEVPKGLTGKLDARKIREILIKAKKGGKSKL
Diaph act CS = diaphorase activation or chemical reduction counter-screen; AID 1229; activation factor at 20 µM; hit rate 0.005% among 190,000; Diaphorase/resazurin coupled assay, resorufin fluorescence, 16 min; hits give high values; 1 = vehicle wells, 0 = NADH-free wells;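 active = diaphorase activity raised at least twofold by the compound at 20 µM; inactive = activation factor below 2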
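Material: Purified diaphorase enzyme from Clostridium kluyveri | Buffer or medium: 50 mM HEPES pH 7.4 with 4.542 mM MgCl2, 0.005% Tween 20 | Times: 16 min enzyme reaction, ambient temperature | Signal: Red resorufin fluorescence at 544/590 nm excitation/emission | Measure: Increased resorufin signal from activators or reducing compounds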
ABCB1 block = human ABCB1 inhibition, ABCG2 as counter-screen | inhibition, % at 6.6 µM | CCRF-Adr cells, JC-1 efflux, flow cytometry | hit rate 0.067% among 190,000 | AID 1326; in the data active = inhibition above about 40%;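 note: 0% = vehicle and 100% = reference inhibitor; higher value means more JC-1 retained so stronger ABCB1 efflux block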
FLuc stim CS = firefly luciferase counter-screen for stimulation assays; P08659; ATPlite luciferase biochemical, luminescence, 10 min; 0 = ATP-free wells, 1 = DMSO control; activation factor at 10 µM; 200,000 tested, under 10 active;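 active = luciferase activation factor, scaled between plate controls, of at least 2 with compound at 10 µM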
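Assay system: Luciferase/luciferin detection reagent, cell-free biochemical luciferase assay / Read-out: luciferase activation / Benchmarks: No-ATP low control, compound-free enzyme-plus-ATP high control / Medium: PBS buffer for ATP / Detection: luminescence measurement of luciferase light output / Schedule: 10 min at ambient temperature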
Starred values were filed as active, the others as inactive.

`Cc1ccc(-c2cc(C(=O)N3CCN(c4ncccn4)CC3)c3ccccc3n2)cc1` gave ABCG2 inh 21.9, ABCB6 inh 2 95.0, FLuc inh counter 62.0*, Diaph act CS 0.7, ABCB1 block 4.1 and FLuc stim CS 0.4.
CCN(C(=O)COC(=O)c1ccc[nH]c1=O)c1cccc2ccccc12 was read as ABCB6 inh 2 95.0.
`C(=N\c1nc2ccccc2[nH]1)/c1cccs1` gave ABCG2 inh 2.8, ABCB6 inh 2 102.0, FLuc inh counter 70.8*, Diaph act CS 0.9, ABCB1 block 0.6 and FLuc stim CS 0.3.
Fc1ccc(-c2nc3ccncc3[nH]2)cc1 was read as ABCG2 inh 2.2, ABCB6 inh 2 99.0, FLuc inh counter 23.9, Diaph act CS 0.9, ABCB1 block 0.4 and FLuc stim CS 0.8.
Screening CCCCn1c(N)c(N(CCOC)C(=O)c2cc(S(=O)(=O)N3CCOCC3)ccc2Cl)c(=O)[nH]c1=O returned ABCB6 inh 2 97.0.
For O=C(N/N=C/c1ccc[nH]1)c1ccncc1 the results were ABCG2 inh 1.5, ABCB6 inh 2 99.0, FLuc inh counter -0.9, Diaph act CS 0.7, ABCB1 block -0.1 and FLuc stim CS 1.
`CC1CCN(C(=O)c2cc(Cl)ccc2NC(=O)c2ccco2)CC1` gave ABCB6 inh 2 96.0.
`CS(=O)(=O)c1ccc2nc(NC(=O)c3cccs3)sc2c1` gave ABCG2 inh 1.1, ABCB6 inh 2 97.0, FLuc inh counter 90.8*, Diaph act CS 0.8, ABCB1 block 0.1 and FLuc stim CS 0.1.
For CC(Oc1ccccc1F)C(=O)NNC(=O)c1cccc(S(=O)(=O)N2CCN(C)CC2)c1 (centres undefined) the results were ABCB6 inh 2 90.0.
For CC(C)OC(=O)c1sc2nc(-c3ccccc3)ccc2c1N the results were ABCG2 inh 2.3, ABCB6 inh 2 90.0, FLuc inh counter 72.7*, Diaph act CS 0.8, ABCB1 block -0.1 and FLuc stim CS 0.3.
`COc1ccc(S(=O)(=O)N2CCCC2CNC(=O)c2cccc(OC)c2)cc1` (centres undefined) gave ABCB6 inh 2 85.0.
COC(=O)CCC(=O)Nc1ccc(NC(=O)CCC(=O)OC)cc1 was read as ABCG2 inh -7.1, ABCB6 inh 2 99.0, FLuc inh counter 1.1, Diaph act CS 0.9, ABCB1 block -5.2 and FLuc stim CS 1.
For CNC(=S)N/N=C/C1=CCC2CC1C2(C)C (centres undefined) the results were ABCG2 inh 10.8, ABCB6 inh 2 93.0, FLuc inh counter 62.2*, Diaph act CS 0.9, ABCB1 block -0.5 and FLuc stim CS 0.4.
For COc1ccc(-c2cc(C(=O)N(C)CC(=O)Nc3cccc(F)c3)c3ccccc3n2)cc1 the results were ABCB6 inh 2 99.0.
`O=C(CCNC(=O)C1CCN(S(=O)(=O)c2ccccc2)CC1)Nc1cccc(C(F)(F)F)c1` gave ABCB6 inh 2 79.0.
`OC(Cc1cccc(Br)c1)c1ncc(-c2ccccc2C(F)(F)F)[nH]1` (centres undefined) gave ABCB6 inh 2 94.0.
`C/C(=C\C(=O)c1ccc(C)cc1)Nc1cccc(O)c1` gave ABCG2 inh -2.5, ABCB6 inh 2 106.0, FLuc inh counter 65.4*, Diaph act CS 0.8, ABCB1 block 0.2 and FLuc stim CS 0.3.
`Cc1ccc(C)c(OCCn2c(=O)c3c(ncn3C3CCCC3)n(Cc3ccccc3)c2=O)c1` gave ABCG2 inh 84.0*, ABCB6 inh 2 102.0, FLuc inh counter -3.8, Diaph act CS 0.8, ABCB1 block 36.9 and FLuc stim CS 1.
`Cc1ccc(NC(=S)c2nc3ccccc3[nH]2)cc1` gave ABCG2 inh -0.1, ABCB6 inh 2 95.0, FLuc inh counter 82.9*, Diaph act CS 1, ABCB1 block 0.0 and FLuc stim CS 0.2.
CCOc1ccc(N/C=C/C(=O)c2ccccc2)c([N+](=O)[O-])c1 was read as ABCG2 inh 42.1, ABCB6 inh 2 101.0, FLuc inh counter 94.1*, Diaph act CS 1, ABCB1 block 1.3 and FLuc stim CS 0.1.
For Cc1nn2c(N3CCN(C)CC3)cc(C(C)(C)C)nc2c1-c1ccccc1 the results were ABCB6 inh 2 98.0.
